Test results taken from ChEMBL document CHEMBL5696442, “Discovery of type II inhibitors of TGFβ-activated kinase 1 (TAK1) and mitogen-activated protein kinase kinase kinase kinase 2 (MAP4K2)” (J Med Chem, 2015).
Active and inactive are the calls of the source. The rule behind the calls is not given here.

Tests used:
[1] = molecular target: T1, Phosphatidylinositol 5-phosphate 4-kinase type-2 gamma (Homo sapiens) (UniProt Q8TBX8); experiment: Inhibition of PIP4K2C ATP labeling site harbouring TLVIKEVSSEDIADMHSNLSNYHQYIVK in human Huh-7 cell lysate at 1 uM by KiNativ Profiling analysis relative to control; format: subcellular
T1 sequence (whole entry): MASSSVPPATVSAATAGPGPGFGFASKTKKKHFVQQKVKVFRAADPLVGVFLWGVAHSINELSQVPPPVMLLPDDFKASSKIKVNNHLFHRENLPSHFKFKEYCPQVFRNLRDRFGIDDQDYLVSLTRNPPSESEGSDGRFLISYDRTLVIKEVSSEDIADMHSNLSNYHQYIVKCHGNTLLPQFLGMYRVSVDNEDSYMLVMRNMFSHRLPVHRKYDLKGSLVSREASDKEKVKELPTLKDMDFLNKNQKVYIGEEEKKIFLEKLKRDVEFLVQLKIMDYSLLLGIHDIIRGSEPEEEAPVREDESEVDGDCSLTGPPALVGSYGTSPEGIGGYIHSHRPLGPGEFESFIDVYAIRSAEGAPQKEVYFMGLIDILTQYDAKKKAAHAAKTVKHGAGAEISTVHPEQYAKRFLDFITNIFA

[2] = molecular target: T2, Serine/threonine-protein kinase Chk1 (Homo sapiens) (UniProt O14757); experiment: Inhibition of CHK1 in human Huh-7 cell lysate at 1 uM by KiNativ Profiling analysis relative to control; format: subcellular
T2 sequence (whole entry): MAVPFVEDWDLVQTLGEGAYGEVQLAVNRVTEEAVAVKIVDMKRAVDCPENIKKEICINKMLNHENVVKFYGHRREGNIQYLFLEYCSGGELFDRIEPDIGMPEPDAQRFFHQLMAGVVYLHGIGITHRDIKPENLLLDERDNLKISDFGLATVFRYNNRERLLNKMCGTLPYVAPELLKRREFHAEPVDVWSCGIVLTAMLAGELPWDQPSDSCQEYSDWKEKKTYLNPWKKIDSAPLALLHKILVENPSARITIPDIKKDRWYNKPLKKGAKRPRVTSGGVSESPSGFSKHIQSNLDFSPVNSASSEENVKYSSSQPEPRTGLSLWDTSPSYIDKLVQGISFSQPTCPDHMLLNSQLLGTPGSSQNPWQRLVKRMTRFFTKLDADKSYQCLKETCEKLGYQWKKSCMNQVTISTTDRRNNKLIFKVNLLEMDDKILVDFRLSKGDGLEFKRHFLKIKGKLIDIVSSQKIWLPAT

[3] = molecular target: T3, Acylglycerol kinase, mitochondrial (Homo sapiens) (UniProt Q53H12); experiment: Inhibition of AGK ATP labeling site in human Huh-7 cell lysate at 1 uM by KiNativ Profiling analysis relative to control; format: subcellular
T3 sequence (whole entry): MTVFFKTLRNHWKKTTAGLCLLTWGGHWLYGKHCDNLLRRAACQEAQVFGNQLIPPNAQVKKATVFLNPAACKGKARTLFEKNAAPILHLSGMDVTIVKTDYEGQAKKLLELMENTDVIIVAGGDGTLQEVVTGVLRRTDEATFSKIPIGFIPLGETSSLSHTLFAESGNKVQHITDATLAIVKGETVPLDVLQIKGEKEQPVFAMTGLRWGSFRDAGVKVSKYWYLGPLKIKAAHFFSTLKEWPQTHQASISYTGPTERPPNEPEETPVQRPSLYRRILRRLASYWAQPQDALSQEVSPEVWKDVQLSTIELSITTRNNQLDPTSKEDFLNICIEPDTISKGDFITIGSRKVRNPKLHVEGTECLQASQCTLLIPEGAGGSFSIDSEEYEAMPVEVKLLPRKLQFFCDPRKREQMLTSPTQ

[4] = molecular target: Serine/threonine-protein kinase/endoribonuclease IRE1 (Homo sapiens) (UniProt O75460); experiment: Inhibition of IRE1 Lys2 labeling site in human Huh-7 cell lysate at 1 uM by KiNativ Profiling analysis relative to control; format: subcellular
Serine/threonine-protein kinase/endoribonuclease IRE1 (Homo sapiens), sequence (O75460 19-977 limits assumed): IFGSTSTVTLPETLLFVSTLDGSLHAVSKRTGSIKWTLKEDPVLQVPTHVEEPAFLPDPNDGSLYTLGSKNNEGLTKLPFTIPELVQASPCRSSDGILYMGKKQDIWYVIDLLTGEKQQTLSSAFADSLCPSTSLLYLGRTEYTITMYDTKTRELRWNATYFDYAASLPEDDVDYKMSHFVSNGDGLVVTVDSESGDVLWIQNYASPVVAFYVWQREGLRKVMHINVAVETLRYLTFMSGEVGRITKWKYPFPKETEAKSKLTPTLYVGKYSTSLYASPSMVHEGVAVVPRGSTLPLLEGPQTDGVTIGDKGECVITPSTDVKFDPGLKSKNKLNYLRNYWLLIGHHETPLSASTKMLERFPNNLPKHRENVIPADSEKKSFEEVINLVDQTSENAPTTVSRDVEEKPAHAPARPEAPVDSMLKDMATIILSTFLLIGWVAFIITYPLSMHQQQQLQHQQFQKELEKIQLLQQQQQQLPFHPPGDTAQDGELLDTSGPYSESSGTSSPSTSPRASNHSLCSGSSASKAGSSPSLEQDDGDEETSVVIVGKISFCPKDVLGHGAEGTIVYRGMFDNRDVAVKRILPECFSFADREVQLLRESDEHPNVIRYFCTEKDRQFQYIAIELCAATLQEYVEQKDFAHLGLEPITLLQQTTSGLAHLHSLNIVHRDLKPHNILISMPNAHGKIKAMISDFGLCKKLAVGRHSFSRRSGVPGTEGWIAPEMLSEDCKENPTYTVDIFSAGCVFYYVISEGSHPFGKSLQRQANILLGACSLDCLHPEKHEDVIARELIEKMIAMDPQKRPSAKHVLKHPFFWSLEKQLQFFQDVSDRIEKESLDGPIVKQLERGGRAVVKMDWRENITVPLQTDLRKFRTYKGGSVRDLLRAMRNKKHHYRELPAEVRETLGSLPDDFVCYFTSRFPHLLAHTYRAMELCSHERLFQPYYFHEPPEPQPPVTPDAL

[5] = molecular target: Mitogen-activated protein kinase kinase kinase kinase 4 (Homo sapiens, UniProt O95819); experiment: Inhibition of MAP4K4 (unknown origin) at 10 uM by Ambit Kinomescan binding assay relative to control
Mitogen-activated protein kinase kinase kinase kinase 4, sequence (O95819 2-1239 limits assumed): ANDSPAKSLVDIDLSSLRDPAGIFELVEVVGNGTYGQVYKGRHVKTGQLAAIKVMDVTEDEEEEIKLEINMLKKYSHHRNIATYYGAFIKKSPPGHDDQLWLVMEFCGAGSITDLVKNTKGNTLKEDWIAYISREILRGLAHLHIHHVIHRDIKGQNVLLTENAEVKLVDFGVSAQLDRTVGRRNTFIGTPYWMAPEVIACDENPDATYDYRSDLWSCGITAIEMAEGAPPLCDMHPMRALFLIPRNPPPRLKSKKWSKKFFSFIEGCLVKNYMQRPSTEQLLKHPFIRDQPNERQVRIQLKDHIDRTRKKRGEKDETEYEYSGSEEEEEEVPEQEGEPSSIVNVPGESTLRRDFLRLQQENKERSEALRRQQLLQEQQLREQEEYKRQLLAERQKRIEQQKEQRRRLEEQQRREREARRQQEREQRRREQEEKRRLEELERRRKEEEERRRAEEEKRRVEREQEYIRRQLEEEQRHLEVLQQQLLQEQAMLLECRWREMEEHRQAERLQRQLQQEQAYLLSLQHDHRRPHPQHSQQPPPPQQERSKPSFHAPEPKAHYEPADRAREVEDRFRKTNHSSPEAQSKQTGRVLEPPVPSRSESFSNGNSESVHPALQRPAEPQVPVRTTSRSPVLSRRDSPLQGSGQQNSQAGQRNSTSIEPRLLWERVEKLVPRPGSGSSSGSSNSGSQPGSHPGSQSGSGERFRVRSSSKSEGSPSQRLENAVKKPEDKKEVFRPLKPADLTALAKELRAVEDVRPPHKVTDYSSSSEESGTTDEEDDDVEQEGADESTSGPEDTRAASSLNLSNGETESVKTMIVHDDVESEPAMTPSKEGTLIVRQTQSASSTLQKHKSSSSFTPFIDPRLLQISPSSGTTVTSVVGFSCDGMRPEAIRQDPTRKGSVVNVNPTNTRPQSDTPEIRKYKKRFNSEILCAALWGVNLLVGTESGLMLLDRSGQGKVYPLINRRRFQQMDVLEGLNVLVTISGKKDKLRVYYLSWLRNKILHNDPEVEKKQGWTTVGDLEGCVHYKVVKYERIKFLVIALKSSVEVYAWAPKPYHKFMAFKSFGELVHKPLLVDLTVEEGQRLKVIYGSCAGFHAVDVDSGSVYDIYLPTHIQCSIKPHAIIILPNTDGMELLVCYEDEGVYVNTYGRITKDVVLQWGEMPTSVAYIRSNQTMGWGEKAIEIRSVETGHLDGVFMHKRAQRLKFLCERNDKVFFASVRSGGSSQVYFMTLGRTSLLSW

[6] = molecular target: T4, Inhibitor of nuclear factor kappa-B kinase subunit epsilon (Homo sapiens) (UniProt Q14164); experiment: Inhibition of IKKe K2 labeling site in human Huh-7 cells at 10 uM by KiNativ Profiling analysis relative to control; format: cell-based
T4 sequence (whole entry): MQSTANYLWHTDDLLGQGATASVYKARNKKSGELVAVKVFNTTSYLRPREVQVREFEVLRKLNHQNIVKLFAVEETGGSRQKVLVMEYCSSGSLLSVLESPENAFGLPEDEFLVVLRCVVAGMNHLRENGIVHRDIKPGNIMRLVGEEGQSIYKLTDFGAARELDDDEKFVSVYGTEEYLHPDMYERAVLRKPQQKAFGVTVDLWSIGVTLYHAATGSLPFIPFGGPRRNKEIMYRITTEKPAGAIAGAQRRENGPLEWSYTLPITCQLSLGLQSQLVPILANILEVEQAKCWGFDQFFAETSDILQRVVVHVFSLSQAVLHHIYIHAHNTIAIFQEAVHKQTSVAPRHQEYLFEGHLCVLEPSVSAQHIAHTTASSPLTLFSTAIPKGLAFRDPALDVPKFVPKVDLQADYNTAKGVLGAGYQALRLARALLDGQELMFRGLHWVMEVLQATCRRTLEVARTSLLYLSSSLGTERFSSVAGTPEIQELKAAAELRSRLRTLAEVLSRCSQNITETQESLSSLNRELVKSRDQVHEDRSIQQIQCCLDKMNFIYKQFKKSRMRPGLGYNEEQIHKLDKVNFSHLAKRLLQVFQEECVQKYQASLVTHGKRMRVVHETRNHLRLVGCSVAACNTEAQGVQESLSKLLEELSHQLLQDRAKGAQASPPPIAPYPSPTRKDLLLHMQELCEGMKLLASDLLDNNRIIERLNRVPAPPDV

[7] = molecular target: T2, Serine/threonine-protein kinase Chk1 (Homo sapiens); experiment: Inhibition of CHEK1 (unknown origin) at 10 uM by Ambit Kinomescan binding assay
[8] = molecular target: Serine/threonine-protein kinase 38 (Homo sapiens) (UniProt Q15208); experiment: Inhibition of NDR1 ACT labeling site in human A-375 cells at 0.5 uM by KiNativ Profiling analysis relative to control; format: cell-based
Serine/threonine-protein kinase 38 (Homo sapiens), sequence (Q15208 2-465 limits assumed): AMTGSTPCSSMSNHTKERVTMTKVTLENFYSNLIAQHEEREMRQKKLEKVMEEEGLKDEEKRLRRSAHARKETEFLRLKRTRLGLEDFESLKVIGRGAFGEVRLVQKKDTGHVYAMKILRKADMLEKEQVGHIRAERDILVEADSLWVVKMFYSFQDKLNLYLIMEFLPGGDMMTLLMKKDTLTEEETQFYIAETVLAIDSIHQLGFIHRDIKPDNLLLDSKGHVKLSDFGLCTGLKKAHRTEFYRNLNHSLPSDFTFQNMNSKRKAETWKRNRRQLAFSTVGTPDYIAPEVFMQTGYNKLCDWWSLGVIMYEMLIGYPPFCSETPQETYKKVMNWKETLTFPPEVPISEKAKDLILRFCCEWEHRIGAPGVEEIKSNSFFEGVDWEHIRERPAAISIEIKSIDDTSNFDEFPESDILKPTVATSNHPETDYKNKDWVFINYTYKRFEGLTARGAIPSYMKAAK

293-IL-1R = experiment: Inhibition of IL-1alpha induced p38 phosphorylation level in human 293-IL-1R cells preincubated for 1 hr followed by IL-1 alpha stimulation and measured after 30 mins by Western blot analysis; format: functional, cell-based; settings: dose 0.01-10 µM
[9] = molecular target: Rho-associated protein kinase 1 (Homo sapiens) (UniProt Q13464); experiment: Inhibition of ROCK1 Lys2 labeling site in human A-375 cells at 0.5 uM by KiNativ Profiling analysis relative to control; format: cell-based
Rho-associated protein kinase 1 (Homo sapiens), sequence (Q13464 2-1354 limits assumed): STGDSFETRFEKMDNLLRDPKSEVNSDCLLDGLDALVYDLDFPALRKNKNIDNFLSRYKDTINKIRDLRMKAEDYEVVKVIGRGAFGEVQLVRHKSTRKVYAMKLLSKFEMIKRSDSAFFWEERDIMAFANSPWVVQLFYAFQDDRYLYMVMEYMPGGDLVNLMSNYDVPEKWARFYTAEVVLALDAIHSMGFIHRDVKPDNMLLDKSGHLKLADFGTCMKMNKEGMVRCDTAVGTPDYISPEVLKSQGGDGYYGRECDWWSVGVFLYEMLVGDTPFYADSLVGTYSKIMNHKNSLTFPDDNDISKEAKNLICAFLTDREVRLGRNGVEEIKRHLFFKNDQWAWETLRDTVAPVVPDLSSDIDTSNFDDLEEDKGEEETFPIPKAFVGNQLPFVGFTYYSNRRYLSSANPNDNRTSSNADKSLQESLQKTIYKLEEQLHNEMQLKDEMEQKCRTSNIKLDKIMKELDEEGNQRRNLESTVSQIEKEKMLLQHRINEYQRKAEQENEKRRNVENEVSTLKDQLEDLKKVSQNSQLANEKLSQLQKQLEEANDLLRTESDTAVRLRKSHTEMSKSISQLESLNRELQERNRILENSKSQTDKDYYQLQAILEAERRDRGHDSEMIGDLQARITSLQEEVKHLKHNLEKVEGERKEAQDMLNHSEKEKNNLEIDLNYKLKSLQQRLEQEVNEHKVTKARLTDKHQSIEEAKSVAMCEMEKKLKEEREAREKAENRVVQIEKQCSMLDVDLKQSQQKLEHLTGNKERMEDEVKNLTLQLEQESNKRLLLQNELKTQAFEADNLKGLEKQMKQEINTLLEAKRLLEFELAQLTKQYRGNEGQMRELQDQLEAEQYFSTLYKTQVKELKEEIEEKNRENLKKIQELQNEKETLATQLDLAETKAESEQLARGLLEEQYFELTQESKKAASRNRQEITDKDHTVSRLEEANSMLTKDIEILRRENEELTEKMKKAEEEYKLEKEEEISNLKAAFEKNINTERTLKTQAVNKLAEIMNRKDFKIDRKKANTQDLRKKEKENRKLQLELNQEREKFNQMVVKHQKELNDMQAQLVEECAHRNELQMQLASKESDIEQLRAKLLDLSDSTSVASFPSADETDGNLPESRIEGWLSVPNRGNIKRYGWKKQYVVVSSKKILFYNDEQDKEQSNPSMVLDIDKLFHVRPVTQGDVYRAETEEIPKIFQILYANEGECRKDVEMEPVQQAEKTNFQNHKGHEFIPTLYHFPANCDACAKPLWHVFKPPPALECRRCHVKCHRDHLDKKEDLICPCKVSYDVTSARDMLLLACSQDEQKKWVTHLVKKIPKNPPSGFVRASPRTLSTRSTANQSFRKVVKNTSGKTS
How it was run: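 Live A375 melanoma cells were treated with compound at 5 or 0.5 μM, then lysed. Lysates were labeled with a lysine-reactive ATP or ADP-biotin probe. Read-out was the compound's protection of kinase labeling sites from probe labeling (KiNativ).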

[10] = system: Tyrosine-protein kinase ABL1 (Homo sapiens), P00519 [M351T]; experiment: Inhibition of phosphorylated ABL1 M351T mutant (unknown origin) at 1 uM by Ambit Kinomescan binding assay relative to control; values are per cent of control

CNc1cc(Oc2cc(C(=O)Nc3cc(N4CCN(C)CC4)cc(C(F)(F)F)c3)ccc2C)ncn1
inhibition [1]: -3.6% | inhibition [2]: 0.5% | inhibition [3]: 3.4% | inhibition [4]: -2.5%

CCN1CCN(Cc2ccc(NC(=O)c3ccc(C)c(Oc4ccnc5[nH]ccc45)c3)cc2C(F)(F)F)CC1
inhibition [5]: 0% | inhibition [6]: 8.4% | inhibition [7]: inactive | inhibition [8]: -4.5% | inhibition (293-IL-1R): Dose-Dependent Effect | inhibition [9]: 2.3%

CCN1CCN(Cc2ccc(NC(=O)c3ccc(C)c(/C=C/c4cnc5[nH]ccc5c4OC)c3)cc2C(F)(F)F)CC1
% of control [10]: 4.4%
